According to article PMC4197414 (Scientific Reports, 2014):
Non-standard residues stand in square brackets, D forms with d. Nap = naphthalene (naphthaline) capping group; Lys(Me3) = C[N+](C)(C)CCCC[C@H](N)C(=O)O; Ada = adamantane cap

Legend:
[1] = Transmission electron microscopy; format: physicochemical; conditions: TEM, PBS; for morphology after self-assembly: pH = 7.4, above CMC, samples prepared at 25°C, uranyl acetate stain
How it was run: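 Samples were prepared in PBS at 25°C and applied to carbon-coated copper grids. Excess liquid was blotted with filter paper, and samples were negatively stained with uranyl acetate. Grids were dried overnight in a desiccator and imaged at 200 kV.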

[2] = test system: C-LytA (C-terminal moiety of the pneumococcal cell-wall amidase LytA); assay: Isothermal titration calorimetry; format: binding, Streptococcus pneumoniae; conditions: ITC; in words, as compared to Fmoc-K' itself
How it was run: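 Recombinant C-LytA was expressed in E. coli BL21(DE3), induced with 0.3 mM IPTG at 16°C for 16–18 h, purified on Q Sepharose, eluted with 2% choline, and dialysed into PBS to remove choline. It was a dimer by gel filtration and ultracentrifugation. ITC was run in PBS at 16°C with ligand at pH 7.4, both solutions degassed by centrifugation. Ligand was titrated into the protein cell (0.4 μL, then 19 × 2 μL injections, 120 s apart, stirred at 1000 rpm). Ka came from a one- or two-site binding fit.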

[3] = pH = 7.4, 1.25 mmol/L, 1.08 wt% (Figure 2 legend)

Substance: NapGFFYKKK'-NH2 (Nap-GFFYKK[Lys(Me3)]-NH2) [Compound 2]
- morphology after self-assembly [1]: uniform nanofibers
- length of nanofibers [1, 3]: several microns
- width of nanofibers [1, 3]: around 75 nm
- association constant (Ka) with C-LytA compared to Fmoc-K' [2]: far higher association constant

Substance: AdaGFFYKKK'-NH2 (Ada-GFFYKK[Lys(Me3)]-NH2) [Compound 1]
- average diameter of nanoparticles ([1]; pH = 7.4, 1.09 wt%): around 153 nm
- morphology after self-assembly [1]: nanoparticle morphology
- association constant (Ka) with C-LytA compared to Fmoc-K' [2]: far higher association constant
